# Results reported in ChEMBL document CHEMBL2331156, “Growth inhibition of human colon carcinoma cells by sesquiterpenoids and tetralones of Zygogynum calothyrsum” (2013).
# Tests used:
# [1] = system: KM12; assay: Cytotoxicity against human KM12 cells after 48 hrs by XTT assay; format: functional; details: KM12, 48 h
# Procedure, shortened: (§1)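 Two-day XTT colorimetric assay run on COLO205 and KM12 in parallel. Cells kept in RPMI-1640 with phenol red, 2mM L-glutamine and 10% FBS at 37 °C, 5% CO₂, and discarded after 25 passages. For the assay, cells were harvested into phenol-red-free medium without antibiotics and plated at 5,000 cells/well. After 24 hrs of incubation, samples were added as eight 2-fold serial dilutions. Values are the average of at least two tests.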
# [2] = system: COLO 205; assay: Cytotoxicity against human COLO205 cells after 48 hrs by XTT assay; format: functional; details: COLO 205, 48 h; procedure, shortened: as §1
Structure (SMILES),GI50 [1] [µM],GI50 [2] [µM]
CC1(C)CC[C@@H](OC(=O)/C=C/c2ccc(O)cc2)[C@]2(C)[C@@H]3C(=CC[C@@H]12)CO[C@@H]3O,14,18
CC1(C)CC[C@@H](OC(=O)/C=C/c2ccc(O)cc2)[C@]2(C)[C@@H]3C(=CC[C@@]12O)CO[C@@H]3O,25,29
CO[C@H]1O[C@H](OC)[C@H]2C1=CC[C@H]1C(C)(C)CC[C@@H](OC(=O)/C=C/c3ccc(O)cc3)[C@]21C,> 45,> 45
CC1(C)CC[C@@H](OC(=O)/C=C/c2ccc(O)cc2)[C@]2(C)[C@@H](C=O)C(C=O)=CC[C@@H]12,25,29
C=C(C)C1Cc2c(cc3c(c2O)C(=O)C[C@H](c2ccc(O)cc2)C3)O1 (stereo not given in full),29,35
COc1ccc([C@H]2CC(=O)c3c(cc4c(c3O)C=CC(C)(C)O4)C2)cc1O,17,11
COc1cc(O)c2c(c1)C[C@@H](c1ccc(O)c(O)c1)CC2=O [CALOTHYRLONE A],> 67,> 67
CC1(C)CCC[C@]2(C)[C@H]3COC(=O)C3=CC[C@@H]12 [CINNAMOLIDE],> 85,> 85
C=C(C)C1Cc2c(cc3c(c2O)C(=O)C[C@H](c2ccc(O)c(O)c2)C3)O1 (stereo not given in full) [ISOZYGOLONE A],32,32
CC1(C)C=Cc2c(cc3c(c2O)C(=O)C[C@H](c2ccc(O)c(O)c2)C3)O1 [ZYGOLONE A],14,17
